# Measured values taken from ChEMBL document CHEMBL1157070, “Polyhydroxysteroidal glycosides from the starfish Anthenea chinensis” (J Nat Prod, 2010).
# Active and inactive are the calls of the source. The rule behind the calls is not given here.
# What was measured:
# Bel-7402 = assay: Cytotoxicity against human Bel7402 cells after 72 hrs by SRB assay; format: functional, cell-based; conditions: Bel-7402, 72 h
# In short: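 Human hepatoma BEL-7402 cells, sulforhodamine B protein stain per a reported method. Dose-response curves plotted; IC50 taken as the concentration giving 50% lower absorption than control cells. Means of three independent experiments, each concentration in triplicate wells. 10-Hydroxycamptothecine as positive control.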
# K562 = assay: Cytotoxicity against human K562 cells after 72 hrs by MTT assay; format: functional, cell-based; conditions: K562, 72 h
# In short: (§1)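 MTT colorimetric read-out per a previously described method. K-562 (human leukemia) used 10-hydroxycamptothecine as positive control, U87MG (human spongioblastoma) used nimustine. IC50 read from dose-response curves as the concentration causing 50% reduction in absorption versus control cells. Mean of three independent experiments, triplicate wells per concentration.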
# Tubulin (Sus scrofa) = Tubulin (Sus scrofa) (UniProt P02554+P02550); assay: Induction of pig brain tubulin polymerization at 10 ug/ml
# Tubulin (Sus scrofa), sequence (P02550 whole entry, looked up): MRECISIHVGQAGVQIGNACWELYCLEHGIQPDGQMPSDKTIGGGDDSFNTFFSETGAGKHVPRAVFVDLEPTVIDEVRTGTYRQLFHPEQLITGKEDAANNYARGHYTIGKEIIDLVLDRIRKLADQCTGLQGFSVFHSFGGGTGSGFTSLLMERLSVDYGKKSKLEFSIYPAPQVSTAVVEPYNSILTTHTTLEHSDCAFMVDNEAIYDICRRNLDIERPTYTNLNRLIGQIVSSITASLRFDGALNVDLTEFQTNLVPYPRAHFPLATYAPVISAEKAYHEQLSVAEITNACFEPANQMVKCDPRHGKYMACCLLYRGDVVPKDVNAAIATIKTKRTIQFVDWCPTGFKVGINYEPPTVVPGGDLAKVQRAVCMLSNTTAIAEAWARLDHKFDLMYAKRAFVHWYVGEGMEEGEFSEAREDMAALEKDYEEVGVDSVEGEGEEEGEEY
# Tubulin (Sus scrofa), sequence (P02554 whole entry, looked up): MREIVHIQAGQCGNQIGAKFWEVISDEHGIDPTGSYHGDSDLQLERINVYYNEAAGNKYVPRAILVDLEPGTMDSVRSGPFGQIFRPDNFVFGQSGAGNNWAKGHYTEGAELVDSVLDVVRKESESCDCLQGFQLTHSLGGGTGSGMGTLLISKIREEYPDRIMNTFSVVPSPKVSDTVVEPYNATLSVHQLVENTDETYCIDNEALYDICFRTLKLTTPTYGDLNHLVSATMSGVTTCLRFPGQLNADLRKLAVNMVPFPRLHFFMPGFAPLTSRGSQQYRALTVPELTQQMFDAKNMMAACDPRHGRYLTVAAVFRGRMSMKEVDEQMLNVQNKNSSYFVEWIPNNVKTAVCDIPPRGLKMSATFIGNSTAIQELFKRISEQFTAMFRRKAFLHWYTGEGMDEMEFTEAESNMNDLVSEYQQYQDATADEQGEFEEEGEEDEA
# [1] = Cytotoxicity against human U87MG cells after 72 hrs by MTT assay; format: functional, cell-based, U-87MG ATCC; conditions: U-87 MG; in short: as §1
Compound,Activity (Tubulin (Sus scrofa)),IC50 (Bel-7402),IC50 (K562),IC50 [1]
CCC(CC[C@@H](C)[C@H]1[C@H](O[C@@H]2O[C@@H]([C@@H](O)COC)[C@H](O)[C@H]2O)CC2=C3[C@@H](O[C@@H]4O[C@@H]([C@@H](O)COC)[C@H](O)[C@H]4O)[C@@H](O)[C@H]4C[C@H](O)CC[C@]4(C)[C@H]3CC[C@@]21C)C(C)C (mixture of isomers),–,2.7 µM,0.6 µM,3.6 µM
Cc1ncc(CNC(=O)N(CCCl)N=O)c(N)n1 [NIMUSTINE],–,–,–,0.84 µM
CC[C@@]1(O)C(=O)OCc2c1cc1n(c2=O)Cc2cc3cc(O)ccc3nc2-1 [HYDROXYCAMPTOTHECIN],–,0.36 µM,0.16 µM,–

# More lines, main results first:
Activity (Tubulin (Sus scrofa)),Compound,IC50 (Bel-7402),IC50 (K562),IC50 [1]
inactive,CCC(CC[C@@H](C)[C@H]1[C@H](O[C@@H]2O[C@@H]([C@@H](O)COC)[C@H](O[C@@H]3O[C@@H]([C@@H](O)COC)[C@H](O)[C@H]3O)[C@H]2O)CC2=C3[C@@H](O)[C@@H](O)[C@H]4C[C@H](O)CC[C@]4(C)[C@H]3CC[C@@]21C)C(C)C (mixture of isomers),4.9 µM,2.8 µM,> 24.5 µM
inactive,COC[C@H](O)[C@@H]1O[C@@H](O[C@@H]2[C@@H](O)[C@H](O[C@@H]3CC4=C5[C@@H](O)[C@@H](O)[C@H]6C[C@H](O)CC[C@]6(C)[C@H]5CC[C@]4(C)[C@H]3[C@H](C)CCCC(C)C)O[C@H]2[C@@H](O)COC)[C@H](O)[C@H]1O [ANTHENOSIDE E],8.3 µM,6.1 µM,> 25.4 µM
inactive,C=C(CC[C@@H](C)[C@H]1[C@H](O[C@@H]2O[C@@H]([C@@H](O)COC)[C@H](O[C@@H]3O[C@@H]([C@@H](O)COC)[C@H](O)[C@H]3O)[C@H]2O)CC2=C3[C@@H](O)[C@@H](O)[C@H]4C[C@H](O)CC[C@]4(C)[C@H]3CC[C@@]21C)C(C)C [ANTHENOSIDE G],5.5 µM,4.6 µM,> 25.1 µM
